Consider 1 compound from ChEMBL document CHEMBL4382192, “Discovery of a potent dual ALK and EGFR T790M inhibitor” (Eur J Med Chem, 2017).

In series [1] the target is Death-associated protein kinase 1 (Homo sapiens) (UniProt P53355). Description: Binding affinity to wild-type human partial length DAPK1 (M1 to F296 residues) expressed in bacterial expression system assessed as residual binding level at 1 uM by Kinomescan method relative to control.
In series [2] the test system is Phosphatidylinositol 4,5-bisphosphate 3-kinase catalytic subunit alpha isoform (Homo sapiens), P42336 [E542K]. Description: Binding affinity to human partial length PIK3CA E542K mutant (R108 to N1068 residues) expressed in mammalian expression system assessed as residual binding level at 1 uM by Kinomescan method relative to control.
In series [3] the target is Serine/threonine-protein kinase TAO3 (Homo sapiens) (UniProt Q9H2K8). Put plainly: Binding affinity to wild-type human partial length TAOK3 (M1 to T316 residues) expressed in mammalian expression system assessed as residual binding level at 1 uM by Kinomescan method relative to control.
Series [4] addresses Rhodopsin kinase GRK7 (Homo sapiens) (UniProt Q8WTQ7). Description: Binding affinity to wild-type human full length GRK7 (M1 to L553 residues) expressed in mammalian expression system assessed as residual binding level at 1 uM by Kinomescan method relative to control. An outline of the steps: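 Single-point kinome-wide KINOMEscan binding panel, test compound at 1 μM, run by the provider's standard protocol.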

Series [5] has as its target Calcium/calmodulin-dependent protein kinase type II subunit gamma (Homo sapiens) (UniProt Q13555). Put plainly: Binding affinity to wild-type human partial length CAMK2G (R9 to A303 residues) expressed in bacterial expression system assessed as residual binding level at 1 uM by Kinomescan method relative to control.
Series [6] deals with Ephrin type-A receptor 1 (Homo sapiens) (UniProt P21709). Description: Binding affinity to wild-type human partial length EPHA1 (V588 to I913 residues) expressed in bacterial expression system assessed as residual binding level at 1 uM by Kinomescan method relative to control.
Series [7] addresses Tyrosine-protein kinase Lyn (Homo sapiens) (UniProt P07948). Description: Binding affinity to wild-type human partial length LYN (C219 to Q511 residues) expressed in bacterial expression system assessed as residual binding level at 1 uM by Kinomescan method relative to control.
The target in series [8] is Calcium/calmodulin-dependent protein kinase kinase 2 (Homo sapiens) (UniProt Q96RR4). Put plainly: Binding affinity to wild-type human partial length CAMKK2 (D65 to V471 residues) expressed in bacterial expression system assessed as residual binding level at 1 uM by Kinomescan method relative to control.
Series [9] has as its target Serine/threonine-protein kinase D2 (Homo sapiens) (UniProt Q9BZL6). Description: Binding affinity to wild-type human partial length PRKD2 (A519 to E838 residues) expressed in bacterial expression system assessed as residual binding level at 1 uM by Kinomescan method relative to control.
For series [10], the target named is Macrophage colony-stimulating factor 1 receptor (Homo sapiens) (UniProt P07333). Put plainly: Binding affinity to wild-type human partial length autoinhibited CSF1R (Y538 to S939 residues) expressed in mammalian expression system assessed as residual binding level at 1 uM by Kinomescan method relative to control.
Series [11] in a line: Metabolic stability in human liver microsomes assessed as parent compound remaining at 1 uM after 30 mins in presence of NADPH by LC/MS/MS analysis. It counts as ADME, Microsome. The note with it: read-out: Stability. An outline of the steps:
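Compound at 1 μM final with 0.5 mg/mL microsomal protein in 100 mM phosphate buffer pH 7.4 at 37 °C, started by adding an NADPH-regenerating system. Reactions were quenched with cold acetonitrile at 0 and 30 min and spun down. Supernatant was analysed by LC-MS/MS. The 0-min sample, quenched before NADPH addition, was set as 100%, and percent parent remaining came from peak areas.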

In series [12] the target is Serine/threonine-protein kinase Sgk3 (Homo sapiens) (UniProt Q96BR1). Description: Binding affinity to wild-type human partial length SGK3 (M119 to L496 residues) expressed in mammalian expression system assessed as residual binding level at 1 uM by Kinomescan method relative to control.
The target of series [13] is Mitogen-activated protein kinase 12 (Homo sapiens) (UniProt P53778). Put plainly: Binding affinity to wild-type human full length p38-gamma (M1 to L367 residues) expressed in mammalian expression system assessed as residual binding level at 1 uM by Kinomescan method relative to control.
The target in series [14] is Ribosomal protein S6 kinase alpha-1 (Homo sapiens) (UniProt Q15418). Description: Binding affinity to wild-type human partial length N-terminal RSK1 Kinase domain 1 (M1 to E388 residues) expressed in bacterial expression system assessed as residual binding level at 1 uM by Kinomescan method relative to control.
For series [15], the system named is Tyrosine-protein kinase ABL1 (Homo sapiens), P00519 [F317I]. Description: Binding affinity to human phosphorylated ABL1 F317I mutant (S229 to K512 residues) expressed in mammalian expression system assessed as residual binding level at 1 uM by Kinomescan method relative to control. An outline of the steps: (§1)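 Kinome-wide selectivity panel run by the KINOMEscan method, with the test compound at a single concentration of 1 μM. Wild-type and mutant kinases were profiled in the same screen.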

Series [16] addresses Receptor-type tyrosine-protein kinase FLT3 (Homo sapiens) (UniProt P36888). Put plainly: Binding affinity to wild-type human partial length FLT3 (V592 to Y969 residues) expressed in bacterial expression system assessed as residual binding level at 1 uM by Kinomescan method relative to control.
Series [17] deals with CYP2C19 (Homo sapiens, UniProt P33261). Put plainly: Residual activity of CYP2C19 in human liver microsomes at 10 uM using S-mephenytoin 4-hydroxylase as substrate preincubated for 5 mins followed by NADPH addition measured after 15 mins by LC/MS/MS analysis relative to control. As to conditions: probe S-mephenytoin (4-hydroxylation).
For series [18], the target named is Atypical kinase COQ8A, mitochondrial (Homo sapiens) (UniProt Q8NI60). Put plainly: Binding affinity to wild-type human full length ADCK3 (M280 to Q647 residues) expressed in bacterial expression system assessed as residual binding level at 1 uM by Kinomescan method relative to control.
Series [19] has as its system Tyrosine-protein kinase ABL1 (Homo sapiens), P00519 [Q252H]. Description: Binding affinity to human non-phosphorylated ABL1 Q252H mutant (S229 to K512 residues) expressed in mammalian expression system assessed as residual binding level at 1 uM by Kinomescan method relative to control. An outline of the steps: as §1
The target of series [20] is Mitogen-activated protein kinase 15 (Homo sapiens) (UniProt Q8TD08). Put plainly: Binding affinity to wild-type human partial length ERK8 (M1 to P437 residues) expressed in bacterial expression system assessed as residual binding level at 1 uM by Kinomescan method relative to control.
Series [21] concerns the target Transient receptor potential cation channel subfamily M member 6 (Homo sapiens) (UniProt Q9BX84). Put plainly: Binding affinity to wild-type human partial length TRPM6 (Q1723 to I1998 residues) expressed in mammalian expression system assessed as residual binding level at 1 uM by Kinomescan method relative to control.
In series [22] the test system is Epidermal growth factor receptor (Homo sapiens), P00533 [UNDEFINED MUTATION]. Put plainly: Binding affinity to human partial length EGFR S752-I759del mutant expressed in bacterial expression system assessed as residual binding level at 1 uM by Kinomescan method relative to control. The method, boiled down: as §1

Receptor-type tyrosine-protein kinase FLT3 (Homo sapiens), sequence (P36888 whole entry, the tested form may be a part): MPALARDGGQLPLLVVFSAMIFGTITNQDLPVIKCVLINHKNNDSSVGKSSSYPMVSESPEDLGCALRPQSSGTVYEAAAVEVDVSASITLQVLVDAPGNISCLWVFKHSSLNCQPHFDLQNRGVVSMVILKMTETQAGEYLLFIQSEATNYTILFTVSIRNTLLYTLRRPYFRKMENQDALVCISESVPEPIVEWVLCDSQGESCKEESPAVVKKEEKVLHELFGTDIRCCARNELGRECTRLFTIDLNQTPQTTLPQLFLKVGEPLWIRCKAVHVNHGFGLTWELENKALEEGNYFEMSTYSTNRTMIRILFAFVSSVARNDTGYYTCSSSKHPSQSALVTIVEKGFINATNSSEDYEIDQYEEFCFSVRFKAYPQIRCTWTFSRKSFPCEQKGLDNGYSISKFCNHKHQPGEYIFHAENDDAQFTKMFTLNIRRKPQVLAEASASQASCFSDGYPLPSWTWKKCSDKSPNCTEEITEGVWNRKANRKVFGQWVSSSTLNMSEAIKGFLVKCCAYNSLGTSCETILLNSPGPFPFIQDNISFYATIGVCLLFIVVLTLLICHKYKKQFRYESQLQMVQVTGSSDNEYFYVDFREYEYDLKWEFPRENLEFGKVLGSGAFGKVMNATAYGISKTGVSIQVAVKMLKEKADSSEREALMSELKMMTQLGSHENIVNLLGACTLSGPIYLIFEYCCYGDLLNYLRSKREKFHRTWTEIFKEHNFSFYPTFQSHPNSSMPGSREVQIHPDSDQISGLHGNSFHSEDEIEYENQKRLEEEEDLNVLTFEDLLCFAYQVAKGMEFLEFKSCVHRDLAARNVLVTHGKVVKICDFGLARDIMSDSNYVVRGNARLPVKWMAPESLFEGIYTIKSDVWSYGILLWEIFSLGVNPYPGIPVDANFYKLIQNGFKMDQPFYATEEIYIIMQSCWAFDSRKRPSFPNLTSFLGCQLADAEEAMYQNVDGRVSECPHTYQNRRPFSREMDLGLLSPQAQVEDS
Phosphatidylinositol 4,5-bisphosphate 3-kinase catalytic subunit alpha isoform (Homo sapiens), P42336 [E542K], sequence (P42336 whole entry E542K, the tested form may be a part, canonical isoform): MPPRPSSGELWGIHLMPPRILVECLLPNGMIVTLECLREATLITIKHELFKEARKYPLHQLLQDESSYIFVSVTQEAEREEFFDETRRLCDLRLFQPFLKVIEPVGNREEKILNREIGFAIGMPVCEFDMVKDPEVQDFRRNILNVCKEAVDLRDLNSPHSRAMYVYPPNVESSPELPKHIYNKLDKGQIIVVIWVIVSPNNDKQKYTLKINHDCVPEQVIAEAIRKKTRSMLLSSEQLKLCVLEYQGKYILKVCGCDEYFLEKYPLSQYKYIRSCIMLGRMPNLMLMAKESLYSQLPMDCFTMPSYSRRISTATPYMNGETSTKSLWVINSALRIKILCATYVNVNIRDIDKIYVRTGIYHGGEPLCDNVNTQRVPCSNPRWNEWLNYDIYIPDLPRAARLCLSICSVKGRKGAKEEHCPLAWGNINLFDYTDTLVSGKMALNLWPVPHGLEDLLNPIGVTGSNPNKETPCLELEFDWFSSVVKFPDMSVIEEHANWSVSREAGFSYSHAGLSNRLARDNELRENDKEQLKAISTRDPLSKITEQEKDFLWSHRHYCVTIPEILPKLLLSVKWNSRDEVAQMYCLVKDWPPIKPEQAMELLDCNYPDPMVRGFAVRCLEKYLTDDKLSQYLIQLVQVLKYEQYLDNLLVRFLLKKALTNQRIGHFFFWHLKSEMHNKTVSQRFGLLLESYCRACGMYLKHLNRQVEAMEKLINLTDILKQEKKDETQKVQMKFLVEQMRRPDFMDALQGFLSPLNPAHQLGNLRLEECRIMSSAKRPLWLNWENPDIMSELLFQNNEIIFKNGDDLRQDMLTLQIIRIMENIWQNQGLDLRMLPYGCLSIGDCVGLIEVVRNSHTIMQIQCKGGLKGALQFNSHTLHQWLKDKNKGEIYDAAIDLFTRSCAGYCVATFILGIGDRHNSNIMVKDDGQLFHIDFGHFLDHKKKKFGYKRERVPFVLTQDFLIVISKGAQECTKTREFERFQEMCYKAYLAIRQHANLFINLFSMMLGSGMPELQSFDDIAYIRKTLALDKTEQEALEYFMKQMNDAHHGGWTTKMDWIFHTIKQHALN
Transient receptor potential cation channel subfamily M member 6 (Homo sapiens), sequence (Q9BX84 whole entry, the tested form may be a part): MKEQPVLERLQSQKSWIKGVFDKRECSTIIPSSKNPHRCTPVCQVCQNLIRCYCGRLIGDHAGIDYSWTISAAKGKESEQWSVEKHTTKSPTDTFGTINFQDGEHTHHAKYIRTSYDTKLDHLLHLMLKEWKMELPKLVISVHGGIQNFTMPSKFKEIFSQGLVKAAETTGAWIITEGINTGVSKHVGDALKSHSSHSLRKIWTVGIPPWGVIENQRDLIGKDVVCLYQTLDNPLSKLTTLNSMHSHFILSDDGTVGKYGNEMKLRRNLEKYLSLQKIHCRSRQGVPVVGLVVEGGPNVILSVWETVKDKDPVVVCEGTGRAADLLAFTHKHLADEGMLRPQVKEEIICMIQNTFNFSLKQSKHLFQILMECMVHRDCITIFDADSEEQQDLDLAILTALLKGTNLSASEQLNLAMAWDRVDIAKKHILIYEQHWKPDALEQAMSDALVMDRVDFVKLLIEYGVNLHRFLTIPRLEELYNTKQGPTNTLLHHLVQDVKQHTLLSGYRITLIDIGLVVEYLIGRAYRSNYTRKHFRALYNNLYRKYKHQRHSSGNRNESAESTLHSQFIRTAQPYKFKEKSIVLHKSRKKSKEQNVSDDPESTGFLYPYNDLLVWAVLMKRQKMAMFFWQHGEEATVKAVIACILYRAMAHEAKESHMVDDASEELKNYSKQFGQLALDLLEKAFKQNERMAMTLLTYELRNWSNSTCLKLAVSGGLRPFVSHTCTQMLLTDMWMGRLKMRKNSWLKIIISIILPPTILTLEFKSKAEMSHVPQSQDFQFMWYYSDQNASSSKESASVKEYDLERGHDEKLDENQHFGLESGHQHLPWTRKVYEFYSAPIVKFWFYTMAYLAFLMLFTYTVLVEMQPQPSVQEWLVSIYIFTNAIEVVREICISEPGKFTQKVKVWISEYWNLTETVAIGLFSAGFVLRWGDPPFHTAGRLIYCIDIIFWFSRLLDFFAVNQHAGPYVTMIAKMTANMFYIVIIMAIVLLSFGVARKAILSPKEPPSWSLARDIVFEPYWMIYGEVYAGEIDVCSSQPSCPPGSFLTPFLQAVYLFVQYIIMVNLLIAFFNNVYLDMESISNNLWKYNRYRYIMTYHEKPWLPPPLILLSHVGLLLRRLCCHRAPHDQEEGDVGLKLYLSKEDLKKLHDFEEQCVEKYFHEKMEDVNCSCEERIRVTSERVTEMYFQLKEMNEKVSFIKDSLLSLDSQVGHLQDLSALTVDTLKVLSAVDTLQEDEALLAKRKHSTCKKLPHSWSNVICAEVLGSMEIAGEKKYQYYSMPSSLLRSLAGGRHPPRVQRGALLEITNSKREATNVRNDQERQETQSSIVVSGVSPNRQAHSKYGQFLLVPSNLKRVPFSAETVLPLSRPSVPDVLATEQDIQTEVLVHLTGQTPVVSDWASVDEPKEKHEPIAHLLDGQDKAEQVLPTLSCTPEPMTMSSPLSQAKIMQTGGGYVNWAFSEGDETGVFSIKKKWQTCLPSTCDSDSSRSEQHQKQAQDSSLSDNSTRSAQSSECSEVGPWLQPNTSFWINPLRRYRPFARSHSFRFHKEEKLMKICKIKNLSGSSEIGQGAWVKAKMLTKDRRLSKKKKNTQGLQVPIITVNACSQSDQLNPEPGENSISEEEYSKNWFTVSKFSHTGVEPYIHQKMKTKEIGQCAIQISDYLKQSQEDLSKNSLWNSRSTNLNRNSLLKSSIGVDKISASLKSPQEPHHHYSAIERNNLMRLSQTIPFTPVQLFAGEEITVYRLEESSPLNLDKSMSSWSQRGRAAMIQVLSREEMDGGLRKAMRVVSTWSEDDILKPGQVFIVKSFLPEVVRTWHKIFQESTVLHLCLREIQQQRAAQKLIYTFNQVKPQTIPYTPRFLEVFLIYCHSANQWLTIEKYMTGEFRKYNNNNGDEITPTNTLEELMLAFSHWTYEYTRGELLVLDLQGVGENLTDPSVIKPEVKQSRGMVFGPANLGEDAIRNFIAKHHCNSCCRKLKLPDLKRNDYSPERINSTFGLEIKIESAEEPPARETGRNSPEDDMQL
Macrophage colony-stimulating factor 1 receptor (Homo sapiens), sequence (P07333 whole entry, the tested form may be a part): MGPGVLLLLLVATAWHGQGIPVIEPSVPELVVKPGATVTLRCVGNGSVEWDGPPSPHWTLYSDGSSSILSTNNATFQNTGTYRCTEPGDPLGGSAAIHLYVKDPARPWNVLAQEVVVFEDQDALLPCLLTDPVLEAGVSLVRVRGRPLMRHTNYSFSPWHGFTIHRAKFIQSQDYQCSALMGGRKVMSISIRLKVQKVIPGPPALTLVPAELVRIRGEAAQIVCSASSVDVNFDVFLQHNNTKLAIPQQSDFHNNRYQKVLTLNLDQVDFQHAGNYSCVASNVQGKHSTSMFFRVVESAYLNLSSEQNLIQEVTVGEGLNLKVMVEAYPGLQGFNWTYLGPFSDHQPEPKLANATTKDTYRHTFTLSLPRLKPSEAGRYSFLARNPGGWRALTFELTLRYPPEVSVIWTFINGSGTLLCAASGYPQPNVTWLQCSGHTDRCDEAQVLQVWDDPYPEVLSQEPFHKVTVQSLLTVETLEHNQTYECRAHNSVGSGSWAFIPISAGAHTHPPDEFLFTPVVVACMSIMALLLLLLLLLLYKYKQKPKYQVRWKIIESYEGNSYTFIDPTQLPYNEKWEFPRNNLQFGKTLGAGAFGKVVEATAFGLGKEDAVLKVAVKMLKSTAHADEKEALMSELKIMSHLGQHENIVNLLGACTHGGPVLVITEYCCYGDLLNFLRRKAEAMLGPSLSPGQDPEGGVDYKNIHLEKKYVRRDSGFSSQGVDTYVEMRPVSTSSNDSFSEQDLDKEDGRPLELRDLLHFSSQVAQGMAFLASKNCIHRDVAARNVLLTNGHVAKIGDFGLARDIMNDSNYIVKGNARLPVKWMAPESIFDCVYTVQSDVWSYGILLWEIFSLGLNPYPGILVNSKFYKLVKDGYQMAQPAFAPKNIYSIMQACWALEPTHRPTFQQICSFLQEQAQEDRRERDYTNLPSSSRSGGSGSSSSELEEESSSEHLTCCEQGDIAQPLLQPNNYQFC

Regarding `C=CC(=O)Nc1cc(Nc2ncc(Cl)c(Nc3ccccc3S(=O)(=O)C(C)C)n2)c(OC)cc1N(C)CCN(C)C`, the Activity stood at 59% in [1]; 72% in series [2]; 0.15% in series [3]; 4.3% in [4]; 26% in [5]; 12% in series [6]. In addition, the Activity in series [7] is 57%; in series [8] it was 1.6%; in series [9], 3.1%; in series [10] it was 92%; in series [12], 53%; in [13] it was 56%. The Activity in series [14] turned out to be 4.3%; in series [15], 2.8%; in [16], 3.1%; in series [18], 100%; in series [19], 1.9%; in series [20], 73%. Further, the Activity was found to be 52% in series [21] and 2.4% in series [22]. Moreover, the remaining at 0.5 h, 1 µM in series [11] came to 16%. Besides, the Activity at […], 10 µM in [17] is 86%.
